{"data": "Assay results from different studies", "cell line": "THP-1"}
{"Structure (SMILES)": "O=C(Nc1nc2ccccc2n1CCN1CCOCC1)c1cccc([N+](=O)[O-])c1", "read-out": "TNF-α release", "action": "inhibitor", "time": "17 h", "notes": "LPS-stimulated", "IC50": "1.12 µM"}
{"Structure (SMILES)": "COc1cccc2c1C(=O)c1c(O)c3c(c(O)c1C2=O)C[C@@](O)(C(=O)CO)C[C@@H]3O[C@H]1C[C@H](N)[C@H](O)[C@H](C)O1", "read-out": "cell growth or viability", "technique": "MTT", "time": "48 h", "IC50": "2.7 µg/mL"}
{"Structure (SMILES)": "Cl.NCc1ccc(-c2nc(-c3ccc(Oc4ccc(C(F)(F)F)cc4)cc3)no2)cc1", "read-out": "cell growth or viability", "technique": "LDH", "time": "24 h", "IC50": "4.4 µg/mL"}
{"Structure (SMILES)": "C=C1C(=O)O[C@H]2[C@H]1CC/C(C)=C/CC[C@@]1(C)O[C@@H]21", "read-out": "TNF-α release", "action": "inhibitor", "time": "17 h", "notes": "LPS-stimulated", "IC50": "1.3 µM"}
{"Structure (SMILES)": "Cn1c(-c2nnc(NC(=O)c3cc4c([nH]c5ccccc54)c(-c4ccccc4)n3)s2)cc2ccccc21", "read-out": "cell growth or viability", "technique": "MTT", "time": "72 h", "IC50": "14.2 µM"}
{"Structure (SMILES)": "CC(C)[C@H](N)C(=O)N1CCC[C@H]1B(O)O", "read-out": "cell growth or viability", "technique": "ATP luminescence", "time": "48 h", "IC50": "0.206 µM"}
{"Structure (SMILES)": "O=C(O)c1ccc(CN2CCC(CN[C@@H]3C[C@H]3c3ccccc3)CC2)cc1", "read-out": "cell growth or viability", "technique": "MTS", "time": "6 days", "IC50": "> 50 µM"}
{"Structure (SMILES)": "Cc1cnc(-c2ccc(-c3ccc(NC(=O)Nc4c(F)cc(F)cc4F)cc3F)c3c2C(=O)NC3)[nH]1", "read-out": "cell growth or viability", "IC50": "0.00388 µM"}
{"Structure (SMILES)": "COc1ccc(-c2nc(C(=O)Nc3nnc(-c4cc5ccccc5[nH]4)s3)cc3c2[nH]c2ccccc23)cc1", "read-out": "cell growth or viability", "technique": "MTT", "time": "72 h", "IC50": "3.18 µM"}
{"Structure (SMILES)": "NCCc1c[nH]cn1", "read-out": "TNF-α release", "action": "inhibitor", "time": "17 h", "notes": "LPS-stimulated", "IC50": "1.89 µM"}
{"Structure (SMILES)": "Nc1nc(Nc2ccc3c(c2)CC[C@@H](N2CCCC2)CC3)nn1-c1cc2c(nn1)-c1ccccc1CCC2", "read-out": "cell growth or viability", "technique": "trypan blue", "time": "72 h", "IC50": "2.54 µM"}
{"Structure (SMILES)": "CC(CCc1ccc(O)cc1)NCCc1ccc(O)c(O)c1 (centres unmarked)", "read-out": "TNF-α release", "action": "inhibitor", "time": "17 h", "notes": "LPS-stimulated", "IC50": "0.51 µM"}
{"Structure (SMILES)": "CCn1c(-c2nnc(NC(=O)c3cc4c([nH]c5ccccc54)c(-c4ccc(OC)cc4)n3)s2)cc2ccccc21", "read-out": "cell growth or viability", "technique": "MTT", "time": "72 h", "IC50": "48.6 µM"}
{"Structure (SMILES)": "CC[C@@H](C)[C@H](N)C(=O)N1Cc2ccccc2C1", "read-out": "cell growth or viability", "technique": "ATP luminescence", "IC50": "1.7 µM"}
{"Structure (SMILES)": "Cn1c(-c2nnc(NC(=O)c3cc4c([nH]c5ccccc54)c(-c4ccc(F)cc4)n3)s2)cc2ccccc21", "read-out": "cell growth or viability", "technique": "MTT", "time": "72 h", "IC50": "32.8 µM"}
{"Structure (SMILES)": "Cc1ccc(S(=O)(=O)/C=C/C#N)cc1", "read-out": "TNF-α release", "action": "inhibitor", "time": "17 h", "notes": "LPS-stimulated", "IC50": "1.22 µM"}
{"Structure (SMILES)": "CCn1c(-c2nnc(NC(=O)c3cc4c([nH]c5ccccc54)c(-c4cc(OC)c(OC)c(OC)c4)n3)s2)cc2ccccc21", "read-out": "cell growth or viability", "technique": "MTT", "time": "72 h", "IC50": "40.2 µM"}
{"Structure (SMILES)": "O=[N+]([O-])c1c[nH]nc1-c1nc(-c2ccc(Oc3ccc(I)cc3)cc2)no1", "read-out": "cell growth or viability", "technique": "LDH", "time": "24 h", "IC50": "> 50 µg/mL"}
{"Structure (SMILES)": "CCC(NC(C)C)C(O)c1ccc(O)c(O)c1 (centres unmarked)", "read-out": "TNF-α release", "action": "inhibitor", "time": "17 h", "notes": "LPS-stimulated", "IC50": "2.07 µM"}
{"Structure (SMILES)": "O=C(Nc1nnc(-c2cc3ccccc3[nH]2)s1)c1cc2c([nH]c3ccccc32)c(-c2ccc(F)cc2)n1", "read-out": "cell growth or viability", "technique": "MTT", "time": "72 h", "IC50": "6.11 µM"}
